# Laboratory results from article PMC8126997 (ACS chemical biology, 2021).
# Tests used:
# [1] = system: HTLV-1 Gag cleavage in SP cells (chronically infected with HTLV-1); test: SP cell protease inhibition treatment, Gag processing by anti-p24 immunoblot; type: cell-based; details: 48 h; for Amount of full-length (FL) Gag and larger size cleavage intermediates (CI): SP cell lysates and supernatants, 50 µM or 100 µM; for FL Gag band percentage (mean ± SEM), cell lysate: SP cell lysate, DMSO 2.0 ± 1.0%; for FL Gag band percentage (mean ± SEM), cell lysate / FL Gag band percentage (mean ± SEM), viral particles produced from SP cells: n=3; for FL Gag band percentage (mean ± SEM), viral particles produced from SP cells: particles in cell culture supernatant
# Summary of the method: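 SP cells kept in RPMI with 20% FC3 serum, 1% penicillin-streptomycin and human IL-2 (10 U/ml). Medium exchanged for medium containing 50 or 100 µM test compound, or 0.01% v/v DMSO control, for 48 h at 37 °C and 5% CO2. Supernatant was 0.22 µm-filtered and pelleted over an 8% Optiprep cushion, with pellet lysed in RIPA buffer. Lysates and pellets were immunoblotted with anti-p24. FL Gag was quantified as % of lane bands, reported as mean ± SEM (n=3), and compared with DMSO by one-tailed t-test.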
# [2] = system: wild type (WT) HIV-1 protease; details: cited from earlier work
# HTLV-1 protease = HTLV-1 protease (Human T-cell leukemia virus type I, UniProt Q82134, L40I); details: relative to UM6
SMILES,Amount of full-length (FL) Gag and larger size cleavage intermediates (CI) [1],Potency against wild type (WT) HIV-1 protease [2],"FL Gag band percentage (mean ± SEM), cell lysate ([1]; 50 µM inhibitor) [%]","FL Gag band percentage (mean ± SEM), cell lysate ([1]; 100 µM inhibitor) [%]","FL Gag band percentage (mean ± SEM), viral particles produced from SP cells ([1]; 50 µM inhibitor) [%]","FL Gag band percentage (mean ± SEM), viral particles produced from SP cells ([1]; 100 µM inhibitor) [%]",Fold better inhibition of HTLV-1 protease than UM6 (HTLV-1 protease) [fold]
"CC(C)CN(C[C@@H](O)[C@H](Cc1ccccc1)NC(=O)O[C@H]1CO[C@H]2OCC[C@H]21)S(=O)(=O)c1ccc(N)cc1 [DRV, darunavir, reference compound]",increased,low-picomolar,,,,,
CCOP(=O)(COc1ccc(C[C@H](NC(=O)O[C@H]2CO[C@H]3OCC[C@H]32)[C@H](O)CN(CC(CC)CC)S(=O)(=O)c2ccc(N)cc2)cc1)OCC [PU6],increased,,32.4 ± 15.5,41.0 ± 13.7,5.8 ± 2.8,12.9 ± 3.1,4
